Bioassay records deposited in PubChem by several laboratories.
Only some compounds are listed: those with a hit (about 4.6% of all), similar ones and a draw of the others.
ALR H2O2 inh – human ALR oxidase inhibition via reduced H2O2 | P55789 | purified ALR, DTT oxidation, H2O2 HRP-luminol luminescence | inhibition, % (no concentration beside the values) | actives 3.8% (n = 290,000) | AID 485317;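 active = mean replicate inhibition above about 79%, with every replicate also reaching it, limit read from the data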
Rtt109 HAT inh – C. albicans Rtt109 histone acetyltransferase inhibition; Q5AAJ8; purified Rtt109/Vps75, ThioGlo CoA-SH fluorescence, 4 h; inhibition, % at 34.9 µM; actives 0.16% (n = 330,000); AID 540336;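 active = inhibition of at least 50% in every replicate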
PfM18AAP inh – PfM18AAP enzyme inhibition; inhibition, % at 7.35 µM; recombinant PfM18AAP, H-Glu-NHMec fluorogenic cleavage; actives 1.2% (n = 290,000);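 active = inhibition above the campaign mean inhibition over all tested compounds plus 3 SD, cut at about 28% in these data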;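 also: 0% = plate median of test compound wells and 100% = 2 mM ZnCl2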
HDAC3 inh – inhibitors of human histone deacetylase 3; O15379; recombinant HDAC3, fluorogenic peptide/trypsin coupled, fluorescence; inhibition, % at 8.3 µM; actives 0.15% (n = 320,000); AID 2718; in the data active = inhibition above about 26%, passing the limit was not always enough
FAS-TE inh – blocks the thioesterase domain of human fatty acid synthase | AID 602261 | actives 0.67% (n = 360,000) | inhibition, % at 15 µM | recombinant FAS-TE, OMFH fluorogenic substrate, fluorescence endpoint;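 active = compounds whose normalised, plate-corrected inhibition of enzyme fluorescence in the single-dose primary screen is 50% or more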;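 also: 0% = DMSO with enzyme and 100% = substrate without enzyme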
UCH37 inh – inhibitors of human deubiquitinating enzyme UCH37; Q9Y5K5; purified proteasome/UCH37, Ub-AMC cleavage fluorescence; inhibition, % (no concentration beside the values); actives 0.33% (n = 330,000);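 active = mean inhibition over replicate wells above about 20%, limit read from the data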;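 also: 0% = compound-free wells with enzyme and 100% = wells lacking proteasome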
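Signal – fluorescence, ex 355 nm, em 460 nm · System – Proteasome-bound UCH37 · Input – 0.15 nM proteasome as dispensed · Timing – 30 min preincubation with enzyme, 25 min cleavage at room temperature · Read-out basis – percent inhibition of cleavage signal versus uninhibited and no-proteasome wells · Medium – Tris-HCl pH 7.4 with ATP-MgCl2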
* = called active by the depositor.

`Cc1cc(C)n(-c2ccc(NN=C(C#N)C#N)cc2)n1` gave ALR H2O2 inh 98*, Rtt109 HAT inh 20, PfM18AAP inh 2, HDAC3 inh 7, FAS-TE inh 0 and UCH37 inh 9.
Cc1cc(O)c2c(c1)C(=O)C13C(=C2O)C(=O)[C@H]2[C@@H](O)[C@@H]1[C@H]1[C@H](O)[C@@H]3C(=O)C3=C(O)c4c(O)cc(C)cc4C(=O)C312 (some centres not stated) was read as Rtt109 HAT inh 4, HDAC3 inh 18, FAS-TE inh 1 and UCH37 inh 28*.
`COc1ccc(/C=C2\C(=NO)C3CCN2CC3)cc1` gave UCH37 inh 2.
CC(=O)c1ccc(N2CCN(C(=O)CN3C(=O)NC4(CCCCC4)C3=O)CC2)c(F)c1 was read as ALR H2O2 inh -2, Rtt109 HAT inh -13, HDAC3 inh 1, FAS-TE inh -12 and UCH37 inh 8.
For Cc1ccc(/C=C2\C(=O)NC(=S)N(c3ccc(F)cc3)C2=O)o1 the results were ALR H2O2 inh 0, Rtt109 HAT inh inconclusive, PfM18AAP inh -2, HDAC3 inh 4, FAS-TE inh -10 and UCH37 inh 2.
Screening O=[N+]([O-])c1c(Cl)c(Cl)c(Cl)c(Cl)c1Cl returned Rtt109 HAT inh -1 and FAS-TE inh 16.
`CC(C)(C)NC(=S)N=C(N)N[N+](=O)[O-]` gave UCH37 inh 3.
CC1CC(OP(O)(=S)c2ccc(N(C)C)cc2NC(=O)c2cccs2)CC(C)(C)C1 (configuration not stated) was read as ALR H2O2 inh 99*, Rtt109 HAT inh 6, PfM18AAP inh 7, HDAC3 inh 3, FAS-TE inh 8 and UCH37 inh 6.
For COc1cc(/C=C(/C)[N+](=O)[O-])ccc1OCc1ccccc1Cl the results were ALR H2O2 inh 3, PfM18AAP inh 30* and FAS-TE inh 9.
Screening Cc1cc(C)c2c(c1)-c1cc(C)nn1C(c1cccnc1)N2 (configuration not stated) returned ALR H2O2 inh 99*, Rtt109 HAT inh 2, PfM18AAP inh 0, HDAC3 inh 2, FAS-TE inh -4 and UCH37 inh 1.
Screening COC(=O)[C@@]1(C#N)[C@@H]2C=CC(C(C)=O)=CN2[C@@H](C(N)=O)[C@@H]1c1ccc(F)cc1 returned ALR H2O2 inh 7, Rtt109 HAT inh -3, PfM18AAP inh 6, HDAC3 inh 2, FAS-TE inh -4 and UCH37 inh 5.
Screening COc1cc(/C=C/C(=O)c2c(O)n(CCc3ccccc3)c(=O)[nH]c2=O)ccc1O returned ALR H2O2 inh 97*, Rtt109 HAT inh -4, PfM18AAP inh 12, HDAC3 inh 1, FAS-TE inh -4 and UCH37 inh -5.
Screening Cc1ccc(NC(=O)CSc2nnc([C@@H](N)Cc3c[nH]c4ccccc34)o2)c(C)c1 returned ALR H2O2 inh 98*, Rtt109 HAT inh 3, PfM18AAP inh 4, HDAC3 inh 5, FAS-TE inh -7 and UCH37 inh 4.
`Cc1nn(Cc2ccccc2)c(C)c1C=C1C(=O)NC(=O)NC1=O` gave ALR H2O2 inh 95*, PfM18AAP inh 6, HDAC3 inh 4, FAS-TE inh -14 and UCH37 inh 2.
Screening COc1cc(C=C2C(=O)NC(=O)NC2=O)ccc1OCc1ccc([N+](=O)[O-])cc1 returned Rtt109 HAT inh -7, PfM18AAP inh 1, FAS-TE inh 0 and UCH37 inh 0.
Screening CC(=NN=C(N)N)c1ccccc1 returned UCH37 inh 5.
Screening CC1=C[C@@H](C)CC=C[C@H]2[C@@H]3O[C@]3(C)[C@@H](C)[C@H]3[C@H](Cc4c[nH]c5ccccc45)NC(=O)[C@]32C(=O)C=CC(=O)[C@@H]1O returned UCH37 inh 1.
For C=C(COC(C)=O)CC1CC(O)[C@]2(C)OC3CC4OC5C[C@]6(C)O[C@]7(C)CCC8OC9C[C@]%10(C)OC%11C(C)=CC(=O)OC%11CC%10OC9C[C@@H](C)C8OC7CC6O[C@]5(C)C/C=C\C4OC3CC2O1 (some centres not stated) the results were Rtt109 HAT inh -2, FAS-TE inh 87* and UCH37 inh -2.
For Cc1ccc(/C=C2/Sc3ccc(C(=O)N4CCC5(CC4)OCCO5)cc3NC2=O)cc1 the results were ALR H2O2 inh -3, Rtt109 HAT inh 8, PfM18AAP inh 1, HDAC3 inh -2 and FAS-TE inh -27.
Screening CN(C)c1ccc(/C=C2/C(=N\O)C3CCN2CC3)cc1 returned ALR H2O2 inh 99*, Rtt109 HAT inh 2, PfM18AAP inh 9, HDAC3 inh 6 and FAS-TE inh -8.
